# Measurements published in PubChem BioAssay AID809 (SRMLSC, 2007).
# The source made the active and inactive calls.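 How the source made its calls: active means EC50 for reversing nicotinamide-shortened yeast lifespan at or below a set limit; inactive means EC50 above that limit.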
# Test system: S. cerevisiae DeaD BB579, nicotinamide rescue growth, OD615 48 h
# Assay: rescue of nicotinamide-suppressed growth of yeast BB579, dose response, yeast lifespan extension project, S. cerevisiae (AID 809)
# How it was run: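 Assay system: Saccharomyces cerevisiae DeaD strain BB579, log-phase cells; Medium: CSMM-D glucose restrictive medium; Dosing: compounds from 0.078 to 10 µM final, 0.5% DMSO; Times: 4 h pre-incubation, 48 h exposure at 30 °C; Technique: optical density at 615 nm (absorbance); Evaluation: culture saturation density reflecting mother-cell replicative lifespan.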
row,Structure (SMILES),EC50
1,CC(C)C(c1nnnn1Cc1ccccc1)N1CCN(Cc2ccc3c(c2)OCO3)CC1 (configuration not stated),> 10 µM (inactive)
2,Cc1oc2c(c(=O)c1C)C(=O)CC(c1ccccc1)C2 (configuration not stated),7.82 µM
3,CCc1ccc2c(c1)CCCN2C(=O)c1ccccc1C(=O)O,9.34 µM
4,CCCCn1c(/N=C/c2ccccc2NS(=O)(=O)c2ccc(C)cc2)nc2ccccc21,3.53 µM
5,CC(=O)c1c(C)[nH]c(C(=O)OC2CCCCC2=O)c1C (configuration not stated),> 10 µM (inactive)
6,COCCOC(=O)/C(=C/c1ccc(OC(=O)c2ccccc2)cc1)C(C)=O,4.96 µM
7,Cc1ccc(C(C2=C(O)CC(C)(C)CC2=O)C2C(=O)CC(C)(C)CC2=O)o1 (configuration not stated),6.35 µM
8,CCCc1[nH]nc2c1C(c1ccc(Br)s1)C(C#N)=C(N)O2 (configuration not stated),6.56 µM
9,O=C1/C(=C\c2cccnc2)CN(Cc2ccccc2)C/C1=C\c1cccnc1,9.63 µM
10,Cc1ccnc(SCc2cc(=O)c(OC(=O)c3ccco3)co2)n1,8.45 µM
11,COc1ccccc1C(=O)Oc1ccc2c(c1)O/C(=C\c1ccncc1)C2=O,> 10 µM (inactive)
12,Cc1ccnc(-n2c(C)cc(/C=C3\C(=O)NC(=S)N(C)C3=O)c2C)c1,> 10 µM (inactive)
13,Cc1c(NC(=O)C(=O)/C=C(\O)c2ccc(Cl)cc2)c(=O)n(-c2ccccc2)n1C,3.19 µM
14,O=c1cc(O)c2c(=O)n(-c3ccccc3)c3c(c2o1)CCCCC3,5.16 µM
15,CCCN1C(=O)/C(=C/c2ccncc2)SC1=S,6.93 µM
16,O=C1c2ccccc2-c2onc3c(Oc4ccccc4)cc(O)c1c23,6.05 µM
17,CCN1CCCC1CNC(=O)COc1cc(=O)n(C)c2ccccc12 (configuration not stated),> 10 µM (inactive)
18,CCc1nc(SCC(=O)c2ccc3c(c2)OCCO3)c2ccccc2n1,> 10 µM (inactive)
19,O=C1c2ccccc2NC(c2ccc(Cl)cc2Cl)N1O (configuration not stated),6.33 µM
20,CCCCOC(=O)n1c(=O)oc2cc(S(=O)(=O)N3CCCCC3)ccc21,> 10 µM (inactive)
21,COc1ccccc1C(=O)Oc1cc(N)n(S(=O)(=O)c2ccc(C)cc2)n1,> 10 µM (inactive)
22,CCCC[n+]1c(-c2ccc(Cl)cc2Cl)csc1Nc1ccccc1,> 10 µM (inactive)

row,Structure (SMILES),EC50
1,COc1ccc(C(CNC(=O)c2cccc(Br)c2)N2CCCC2)cc1 (configuration not stated),> 10 µM (inactive)
2,CCOC(=O)CCS(=O)(=O)c1nc(-c2ccccc2)cc(C(F)(F)F)n1,1.13 µM
3,CC(=NCCc1c(C)[nH]c2ccc(C)cc12)C1=C(O)CC(c2ccccc2)CC1=O (configuration not stated),7.69 µM
4,CN1C(=O)/C(=C/c2cccn2-c2ccc3ccccc3c2)C(=O)NC1=S,5.73 µM
5,CCSc1nnc(NC(=O)CSc2nc(C)cc(C)n2)s1,> 10 µM (inactive)
6,CC(=C1C(=O)c2ccccc2C1=O)N1CCN(c2ccccn2)CC1,7.21 µM
7,O=C(NCc1ccco1)c1cc(C(=O)C2CCCCC2)c[nH]1,> 10 µM (inactive)
8,COc1cccc(/C=C2\C(=O)N(c3cccc(C)c3)C(=O)c3ccccc32)c1,> 10 µM (inactive)
9,Oc1ccc2ccccc2c1C=Nc1ccc(N2CCOCC2)cc1,> 10 µM (inactive)
10,COc1ccc(OC)c(NC(=S)N2CCN(C/C=C/c3ccccc3)CC2)c1,> 10 µM (inactive)
11,COc1ccccc1N(CN1CCCC1=O)C(=O)c1c(F)cccc1F,> 10 µM (inactive)
12,O=C1C(=C(O)c2ccccc2)C(=O)c2ccccc21,> 10 µM (inactive)
13,CC(C)=C1C(=O)NN(c2ccc(C)c(Cl)c2)C1=O,9.85 µM
14,O=C1CC(c2ccccc2)CC(O)=C1C=NCCN1CCN(C(=O)Nc2ccccc2)CC1 (configuration not stated),6.64 µM
15,CCCc1cc(=O)oc2cc(C)c(CN3CCCC3)c(O)c12,6.15 µM
16,O=C1OC2(CCCCC2)OC(=O)C1=CNc1nc2ccccc2s1,> 10 µM (inactive)
17,Cc1ccc2[nH]c3c(c2c1)CC/C(=C/c1ccccc1)C3=O,> 10 µM (inactive)
18,Cc1ccsc1C(=O)Nc1nnc(-c2ccco2)o1,9.27 µM
19,CC(=Nc1ccc2c(c1)nc(CO)n2C)C1=C(O)CC(C)(C)CC1=O,> 10 µM (inactive)
20,O=C(NC(=S)Nc1nc2c(s1)CSc1ccccc1-2)c1ccccc1,> 10 µM (inactive)
21,CC(=O)C(C(C)=O)c1c(Cl)c(O)c(O)c2c(C(=O)c3ccccc3)coc12,> 10 µM (inactive)
22,COc1ccc(/C=C/C(=O)C2C(=O)C=C(C)OC2=O)cc1O (configuration not stated),7.47 µM

row,Structure (SMILES),EC50
1,COC(=O)CC1=NN(c2ccccc2)C(=O)/C1=C\c1ccc(OC)cc1,> 10 µM (inactive)
2,Cc1cccc(N2C(=O)C(Oc3ccc(Cl)cc3Cl)C2C=O)c1C (configuration not stated),6.52 µM
3,COc1ccc(C(=O)C(CN2CCOCC2)c2ccccc2)cc1 (configuration not stated),7.11 µM
4,CCC(C)OC(=O)C1C(c2ccccc2)C(C(=O)O)C1c1ccccc1 (configuration not stated),8.26 µM
5,COc1ccc(C(=O)On2c(-c3ccc(Br)cc3)nc3ccccc3c2=O)cc1,3.02 µM
6,Cc1nc2c(=O)n(C)c(=O)n(C)c2nc1Cl,1.72 µM
7,COCCCNC(CC(=O)Nc1ccc(OC)cc1OC)C(=O)O (configuration not stated),> 10 µM (inactive)
8,O=C(NC(=S)NNC(=O)c1ccccc1O)c1ccco1,6.02 µM
9,CC1(C)Cc2ccccc2-c2nnc(SCC(=O)Nc3ccc4c(c3)OCO4)n21,> 10 µM (inactive)
10,Cn1c(=O)c(=O)n(C)c2cc(S(=O)(=O)N3CCN(Cc4ccccc4)CC3)ccc21,> 10 µM (inactive)
11,COc1cnc(-c2ccccn2)nc1Sc1cccc(Cl)c1,4.44 µM
12,COc1ccc(CN2CCN(C(=O)COc3cccc(C)c3)CC2)c(OC)c1,> 10 µM (inactive)
13,Cc1cc(C)cc(CC2CC(=O)N(c3ccc(Cl)cn3)C2=O)c1 (configuration not stated),> 10 µM (inactive)
14,CC(=O)Nc1ccc(C(=O)CSc2nnc(-c3ccc(O)cc3)n2CC2CCCO2)cc1 (configuration not stated),> 10 µM (inactive)
15,Fc1cccc2sc(Nc3nnc(-c4ccco4)o3)nc12,0.24 µM
16,O=C(NCC1CCCO1)c1c(O)c2ccccc2[nH]c1=O (configuration not stated),> 10 µM (inactive)
17,CCOC(=O)CC1=NN(c2ccccc2)C(=O)/C1=C\c1ccc(OC)cc1OC,8.5 µM
18,O=C1/C(=C/c2cccnc2)CCC/C1=C\c1cccnc1,7.04 µM
19,CCOC(=O)C1C(c2cccs2)NC(=O)N(C)C1(O)C(F)(F)F (configuration not stated),> 10 µM (inactive)
20,N#C/C(=C\c1ccccc1)C(=O)N(c1ccccn1)C1CCCCC1,6.66 µM
21,COC(=O)c1cc(=O)n(-c2ccccc2)c(=Nc2ccccc2)s1,> 10 µM (inactive)
22,COC(=O)CSc1ncccc1-c1nc2ccccc2[nH]1,> 10 µM (inactive)

row,Structure (SMILES),EC50
1,CC1=C(C#N)C2C(/C1=N/O)C2(C)C (configuration not stated),> 10 µM (inactive)
2,CCOC(=O)c1ccccc1N1C(=O)CSC1=S,> 10 µM (inactive)
3,CC1(C)CC(=O)C(C(=O)Cc2ccccc2[N+](=O)[O-])C(=O)C1,4.3 µM
4,CCCCC(=Nc1ccc(N)cc1)C1=C(O)C(C(=O)OC)C(C)(C)CC1=O (configuration not stated),5.51 µM
5,COc1cccc(CSc2nc3ccccc3cc2C=O)c1,8.96 µM
6,CCc1[nH]nc2c1C(c1ccc(Br)s1)C(C#N)=C(N)O2 (configuration not stated),9.31 µM
7,COc1ccc(CNC(=O)C2CCN(c3nc(OC)nc(OC)n3)CC2)cc1,> 10 µM (inactive)
8,CSC1=NSC2=NC(=O)/C(=C\c3cccs3)C(=N)N12,3.28 µM
9,COc1ccc(C(=O)C(CN2CCOCC2)c2ccccc2)cc1F (configuration not stated),4.62 µM
10,Cc1ccc(C(=O)c2no[n+]([O-])c2C(=O)c2ccc(C)cc2)cc1,> 10 µM (inactive)
11,CCOC(=O)c1cnc(-c2ccccc2)nc1Oc1ccc(Cl)cc1,> 10 µM (inactive)
12,CCOC(=O)Cc1csc(NC(=O)c2c(O)c3ccccc3n(CC(C)C)c2=O)n1,9.63 µM
13,CC1C/C(=C\c2cccnc2)C(=O)/C(=C/c2cccnc2)C1 (configuration not stated),4.26 µM
14,O=C1C=CC2C(c3ccc4c(c3)OCO4)CC1N2Cc1ccccc1 (configuration not stated),6.04 µM
15,O=C1C(C2=C(O)c3ccccc3C2=O)=Nc2ccccc21,1.7 µM
16,CC(C)C(C(=O)O)N1C(=O)/C(=C/c2cccn2C)SC1=S (configuration not stated),8.05 µM
17,ClC(Cl)(c1nnnn1-c1ccccc1)c1nnnn1-c1ccccc1,> 10 µM (inactive)
18,CCCCCCCC(=O)N/N=C(/C)c1c(O)cc(C)oc1=O,> 10 µM (inactive)
19,COCCn1c(SCC(=O)Nc2ccc(C)cc2)nc2c(oc3ccccc32)c1=O,> 10 µM (inactive)
20,O=C(/C(=C/c1ccccc1)n1cncn1)c1ccc(Cl)cc1Cl,1.07 µM
21,CCOC(=O)CSC1=NC(=O)/C(=C/c2ccc(OC)cc2)S1,6.43 µM
22,Cc1ccc(C(=O)NNC(=S)NC(=O)c2ccc(Cl)cc2)cc1,6.78 µM

row,Structure (SMILES),EC50
1,CC(C)(C)OC(=O)[C@H]1[C@H](c2ccc([N+](=O)[O-])cc2)C2(C(=O)c3ccccc3C2=O)C2c3ccccc3C=NN21 (some centres not stated),8.16 µM
2,CC1=NN(Cc2ccccc2)C(=O)C1C(c1ccccc1)C(C#N)C#N (configuration not stated),> 10 µM (inactive)
3,CS(=O)(=O)c1nc(-c2ccccc2)cc(C(F)(F)F)n1,3.32 µM
4,Cc1ccc(NC(=O)CN2CCN(CCN=CC3=C(O)CC(c4ccccc4)CC3=O)CC2)cc1 (configuration not stated),9.58 µM
5,COc1ccc(/C=C(\C#N)C(=O)N2CCOCC2)cc1Br,8.72 µM
6,COC(=O)/C(=C/c1cn(C)c2ccccc12)[N+](=O)[O-],2.24 µM
7,CC(C)Cc1nn2c(=O)cc(O)nc2s1,8.79 µM
8,CCCCSc1nc(O)c(C2OC(=O)c3c2ccc(OC)c3OC)c(=O)n1C (configuration not stated),5.79 µM
9,O=C(O)c1cccc2c1C(=O)N(C1CCCCC1)C2,4.22 µM
10,C[C@]12CC[C@@H]3c4ccc(O)cc4CC[C@H]3[C@@H]1CC[C@@H]2OC(=O)CCC(=O)O,5.42 µM
11,CC(=O)c1c(O)cc2n(c1=O)-c1ccc(Cl)cc1C2(C)C,7.34 µM
12,C[C@]12CC[C@@H](O)C[C@@H]1CC[C@@H]1[C@@H]2CC[C@]2(C)[C@@H](O)CC[C@@H]12,> 10 µM (inactive)
13,CC1(C)CC(=O)c2sc(NS(C)(=O)=O)nc2C1,> 10 µM (inactive)
14,O=C1CC(c2ccccc2)CC(O)=C1C=NCCN1CCNCC1 (configuration not stated),> 10 µM (inactive)
15,Oc1ccc(NCc2ccccc2OCc2ccccc2F)cc1,> 10 µM (inactive)
16,CC(C)CN=C(NS(=O)(=O)c1ccccc1)C(Cl)(Cl)Cl,3.99 µM
17,CCCCCCCCn1c(=O)c(C(=O)OCC)c(O)c2ccccc21,9.18 µM
18,Cc1ccccc1NC(=O)c1ccccc1,> 10 µM (inactive)
19,CC1=CN2C(=N)/C(=C/c3ccc([N+](=O)[O-])o3)C(=O)N=C2S1,6.69 µM
